Test results taken from ChEMBL document CHEMBL4014338, “Discovery of Small Molecules as Multi-Toll-like Receptor Agonists with Proinflammatory and Anticancer Activities” (J Med Chem, 2017).
The source made the active and inactive calls. No cut-off for these calls is given here.

Biological target: Toll-like receptor 3 (Homo sapiens) (UniProt O15455)
Assay: Agonist activity at human TLR3 expressed in HEK293 cells assessed as induction of NF-kB activation-mediated SEAP production at 30 uM after 24 hrs by HTS assay
Assay type: cell-based
Settings: not given
Method in brief: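 HTS in HEK293 cells stably expressing human TLR3 plus an NF-κB-inducible SEAP reporter, seeded at 20,000 cells/well and run in duplicate. Library compounds in DMSO at 30 μM final. Poly I:C 5 μg/mL served as positive control and cells + medium + DMSO as negative control. SEAP in supernatant read by QUANTI-Blue; assay quality judged by Z′ factor.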

Question: For `CC1(C)C=Cc2cc(OCc3ccc([N+](=O)[O-])cc3)c(OCc3ccc([N+](=O)[O-])cc3)cc2O1`, which Activity is on record?
Answer: Its Activity is “Active”.

Biological target: T1, Toll-like receptor 3 (Homo sapiens, UniProt O15455)
T1 sequence (O15455 whole entry): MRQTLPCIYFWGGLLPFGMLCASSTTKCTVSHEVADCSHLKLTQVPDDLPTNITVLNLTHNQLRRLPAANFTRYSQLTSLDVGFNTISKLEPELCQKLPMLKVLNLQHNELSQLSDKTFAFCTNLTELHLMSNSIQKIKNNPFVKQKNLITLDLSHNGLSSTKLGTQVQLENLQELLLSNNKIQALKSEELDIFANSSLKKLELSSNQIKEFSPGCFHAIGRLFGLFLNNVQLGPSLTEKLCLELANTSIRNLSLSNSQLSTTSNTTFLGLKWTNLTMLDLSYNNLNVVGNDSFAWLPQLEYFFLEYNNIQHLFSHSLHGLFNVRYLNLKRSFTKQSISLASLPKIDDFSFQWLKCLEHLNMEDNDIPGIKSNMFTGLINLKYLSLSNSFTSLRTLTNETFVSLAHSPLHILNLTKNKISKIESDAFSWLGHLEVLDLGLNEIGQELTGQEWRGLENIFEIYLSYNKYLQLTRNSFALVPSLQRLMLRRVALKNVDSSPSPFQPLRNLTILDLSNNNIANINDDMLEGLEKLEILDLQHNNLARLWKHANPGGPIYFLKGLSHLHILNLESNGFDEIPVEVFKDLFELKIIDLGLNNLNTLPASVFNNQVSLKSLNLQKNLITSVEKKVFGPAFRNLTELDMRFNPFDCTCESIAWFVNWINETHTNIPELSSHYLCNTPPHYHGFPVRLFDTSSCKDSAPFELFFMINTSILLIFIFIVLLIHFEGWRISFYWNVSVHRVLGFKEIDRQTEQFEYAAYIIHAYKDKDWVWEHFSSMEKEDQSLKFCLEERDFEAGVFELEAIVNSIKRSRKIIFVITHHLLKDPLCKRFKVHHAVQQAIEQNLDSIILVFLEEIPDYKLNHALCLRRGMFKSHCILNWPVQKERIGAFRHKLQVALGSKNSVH
Assay: Agonist activity at human TLR3 expressed in HEK293 cells assessed as induction of NF-kB activation-mediated SEAP production after 24 hrs by HTS assay
Assay type: cell-based
Settings: not given
Method in brief: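 Stable HEK293 lines expressing a single hTLR plus a SEAP reporter, grown in DMEM/10% FBS with selective antibiotics. Seeded at 5 × 10^4 cells/well for 24 h at 37 °C, then treated 24 h. Supernatant mixed with QUANTI-Blue, 1 h at 37 °C, OD 620 nm. Cognate agonists: Pam3CSK4 (TLR2), poly I:C (TLR3), LPS (TLR4), FLA-BS (TLR5), R848 (TLR7). EC50 as mean ± SD.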

Question: With `CC1(C)C=Cc2cc(OCc3ccc([N+](=O)[O-])cc3)c(OCc3ccc([N+](=O)[O-])cc3)cc2O1` as the molecule, how does the EC50 read?
Answer: The EC50 was 22.3 µM.

Question: How did the EC50 turn out when `CC1(C)CC(O)c2cc(OCc3ccc([N+](=O)[O-])cc3)c(OCc3ccc([N+](=O)[O-])cc3)cc2O1` (stereo not given) was run?
Answer: The EC50 was 42.5 µM.

Biological target: Toll-like receptor 3 (Homo sapiens) (UniProt O15455)
Assay: Agonist activity at human TLR3 expressed in HEK293 cells assessed as induction of NF-kB activation-mediated SEAP production at 25 uM after 24 hrs by HTS assay relative to control
Assay type: cell-based
Settings: not given
Method in brief: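 hTLR3 HEK293 SEAP reporter cells seeded at 5 × 10^4 cells/well for 24 h, exposed to 25 μM for 24 h. Supernatant SEAP detected with QUANTI-Blue (1 h, 37 °C, OD 620 nm). Activation normalized to untreated cells and expressed as fold change.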

Question: With `COc1ccc(COc2cc3c(cc2OCc2ccc(OC)c(F)c2)C(=O)CC(C)(C)O3)cc1F` as the molecule, how does the fold change (FC) read?
Answer: The fold change (FC) was 1.08.

Question: `CCC1(CC)C=Cc2cc(OCc3ccc([N+](=O)[O-])cc3)c(OCc3ccc([N+](=O)[O-])cc3)cc2O1` was tested. Which fold change (FC) did it give?
Answer: The fold change (FC) was 1.16.

Question: Which fold change (FC) does the source give for `CC1(C)C=Cc2cc(OCc3ccc([N+](=O)[O-])c(F)c3)c(OCc3ccc([N+](=O)[O-])c(F)c3)cc2O1` here?
Answer: Its fold change (FC) is 1.24.

Question: With `CC1(C)C=Cc2cc(OCc3ccc([N+](=O)[O-])cc3)c(OCc3ccc([N+](=O)[O-])cc3)cc2O1` as the molecule, how does the fold change (FC) read?
Answer: The fold change (FC) was 5.34.

Question: Which fold change (FC) does the source give for `CC1(C)C=Cc2cc(OCc3ccccc3)c(OCc3ccccc3)cc2O1` here?
Answer: The fold change (FC) was 1.09.

Question: Which fold change (FC) does the source give for `COc1cc2c(cc1OCc1ccc([N+](=O)[O-])cc1)C=CC(C)(C)O2` here?
Answer: Its fold change (FC) is 1.19.

Question: Which fold change (FC) does the source give for `CC1(C)C=Cc2cc(OC(=O)c3ccc([N+](=O)[O-])cc3)c(OC(=O)c3ccc([N+](=O)[O-])cc3)cc2O1` here?
Answer: The fold change (FC) was 1.65.

Question: `CC1(C)C=Cc2cc(O)c(OCc3ccc([N+](=O)[O-])cc3)cc2O1` was tested. Which fold change (FC) did it give?
Answer: The fold change (FC) was 1.17.

Question: `CC1(C)C=Cc2cc(OCc3ccc(C(F)(F)F)cc3)c(OCc3ccc(C(F)(F)F)cc3)cc2O1` was tested. Which fold change (FC) did it give?
Answer: The fold change (FC) was 0.99.

Question: `COc1ccc(COc2cc3c(cc2OCc2ccc(OC)c(F)c2)OC(C)(C)C=C3)cc1F` was tested. Which fold change (FC) did it give?
Answer: The fold change (FC) was 1.06.

Question: Which fold change (FC) does the source give for `CC1(C)C=Cc2cc(OCc3ccc(F)c(F)c3)c(OCc3ccc(F)c(F)c3)cc2O1` here?
Answer: The fold change (FC) was 0.99.

Question: `CC1(C)CC(O)c2cc(OCc3ccc([N+](=O)[O-])c(F)c3)c(OCc3ccc([N+](=O)[O-])c(F)c3)cc2O1` (stereo not given) was tested. Which fold change (FC) did it give?
Answer: The fold change (FC) was 2.34.

Question: How did the fold change (FC) turn out when `COc1ccc(COc2cc3c(cc2OCc2ccc(OC)c(F)c2)C(O)CC(C)(C)O3)cc1F` (stereo not given) was run?
Answer: The fold change (FC) was 1.34.

Question: How did the fold change (FC) turn out when `O=[N+]([O-])c1ccc(COc2cc3c(cc2OCc2ccc([N+](=O)[O-])cc2)OC2(C=C3)CCCCCC2)cc1` was run?
Answer: The fold change (FC) was 1.07.

Question: Which fold change (FC) does the source give for `CC1(C)C=Cc2cc(OCc3cccc([N+](=O)[O-])c3)c(OCc3cccc([N+](=O)[O-])c3)cc2O1` here?
Answer: The fold change (FC) was 1.1.

Question: For `O=[N+]([O-])c1ccc(COc2cc3c(cc2OCc2ccc([N+](=O)[O-])cc2)OC2(C=C3)CCCC2)cc1`, which fold change (FC) is on record?
Answer: The fold change (FC) was 1.22.

Question: `CC1(C)CC(=O)c2cc(OCc3ccc([N+](=O)[O-])c(F)c3)c(OCc3ccc([N+](=O)[O-])c(F)c3)cc2O1` was tested. Which fold change (FC) did it give?
Answer: Its fold change (FC) is 1.22.

Question: With `CC1(C)CC(O)c2cc(OCc3ccc([N+](=O)[O-])cc3)c(OCc3ccc([N+](=O)[O-])cc3)cc2O1` (stereo not given) as the molecule, how does the fold change (FC) read?
Answer: Its fold change (FC) is 2.5.

Question: How did the fold change (FC) turn out when `CC1(C)C=Cc2cc(OCc3ccccc3[N+](=O)[O-])c(OCc3ccccc3[N+](=O)[O-])cc2O1` was run?
Answer: Its fold change (FC) is 1.08.

Question: For `O=[N+]([O-])c1ccc(COc2cc3c(cc2OCc2ccc([N+](=O)[O-])cc2)OC2(C=C3)CCCCC2)cc1`, which fold change (FC) is on record?
Answer: Its fold change (FC) is 1.

Question: `CC1(C)CC(=O)c2cc(OCc3ccc([N+](=O)[O-])cc3)c(OCc3ccc([N+](=O)[O-])cc3)cc2O1` was tested. Which fold change (FC) did it give?
Answer: Its fold change (FC) is 1.76.

Question: With `CC1(C)CC(O)c2cc(OCc3ccc(F)c(F)c3)c(OCc3ccc(F)c(F)c3)cc2O1` (stereo not given) as the molecule, how does the fold change (FC) read?
Answer: Its fold change (FC) is 0.95.

Question: Which fold change (FC) does the source give for `CC1(C)CC(O)c2cc(OCc3ccc(C(F)(F)F)cc3)c(OCc3ccc(C(F)(F)F)cc3)cc2O1` (stereo not given) here?
Answer: The fold change (FC) was 2.36.

Question: For `CC1(C)CC(=O)c2cc(OCc3ccc(C(F)(F)F)cc3)c(OCc3ccc(C(F)(F)F)cc3)cc2O1`, which fold change (FC) is on record?
Answer: Its fold change (FC) is 1.19.

Question: For `CC1(C)CC(=O)c2cc(OCc3ccc(F)c(F)c3)c(OCc3ccc(F)c(F)c3)cc2O1`, which fold change (FC) is on record?
Answer: Its fold change (FC) is 1.22.

Species: Homo sapiens
Assay: Activation of NF-kB in HEK293 cells assessed as SEAP production at 30 uM after 24 hrs by HTS assay
Assay type: cell-based
Settings: not given
Method in brief: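 hTLR3-transfected HEK293 cells carrying an NF-κB-inducible SEAP reporter, seeded at 20,000 cells/well in duplicate; library compounds in DMSO at 30 μM final. Poly I:C 5 μg/mL as positive control; cells + medium + DMSO as negative control. SEAP in supernatant read by QUANTI-Blue; hits ranked on RMS values.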

Question: With `CC1(C)C=Cc2cc(OCc3ccc([N+](=O)[O-])cc3)c(OCc3ccc([N+](=O)[O-])cc3)cc2O1` as the molecule, how does the Activity read?
Answer: Its Activity is “inactive”.

System: HEK293
Assay: Cytotoxicity against HEK293 cells at 25 uM
Assay type: cell-based
Settings: human, hek293, 25 µM

Question: Which Activity does the source give for `CC1(C)C=Cc2cc(OCc3ccc([N+](=O)[O-])cc3)c(OCc3ccc([N+](=O)[O-])cc3)cc2O1` here?
Answer: Its Activity is “Non-Toxic”.
